Experimental data as given in ChEMBL document CHEMBL1129275, “Synthesis and in vitro and in vivo characteristics of an iodinated analogue of the beta-adrenoceptor antagonist carazolol” (J Med Chem, 1996).

Experiments:
[1] = system: Oryctolagus cuniculus; test: Biodistribution pattern of [123I]- ligand was evaluated in blood of anesthetized rabbit after Intravenous injection of 50 uCi after 30 min; assay type: ADME, organism-based; settings: in vivo, 0.5 h
Method in brief: (§1)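 Male New Zealand white rabbits, 2.5–3.5 kg, anesthetized with 5 mg/kg xylazine plus 30 mg/kg ketamine im. Each received 50 uCi radioligand (specific activity > 5000 Ci/mmol) iv via ear vein. Animals were killed with 200 mg/kg pentobarbital im at the set time. Blood was drawn by intracardiac puncture and organs weighed. Gamma counting was decay-corrected, expressed as %ID x kg body weight/g tissue, mean ± SEM, n = 3/time point.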

[2] = system: Oryctolagus cuniculus; test: Biodistribution pattern of [123I]- ligand was evaluated in intestine of anesthetized rabbit after Intravenous injection of 50 uCi after 1 hr; assay type: ADME, organism-based; settings: in vivo; method in brief: as §1
[3] = system: Oryctolagus cuniculus; test: Biodistribution pattern of [123I]- ligand was evaluated in intestine of anesthetized rabbit after Intravenous injection of 50 uCi after 24 hr; assay type: ADME, organism-based; settings: in vivo; method in brief: as §1
[4] = system: Oryctolagus cuniculus; test: Biodistribution pattern of [123I]- ligand was evaluated in kidney of anesthetized rabbit after Intravenous injection of 50 uCi after 30 min; assay type: ADME, organism-based; settings: in vivo, 0.5 h; method in brief: as §1
[5] = system: Oryctolagus cuniculus; test: Biodistribution pattern of [123I]- ligand was evaluated in kidney of anesthetized rabbit after Intravenous injection of 50 uCi after 4 hr; assay type: ADME, organism-based; settings: in vivo; method in brief: as §1
[6] = system: Oryctolagus cuniculus; test: Biodistribution pattern of [123I]- ligand was evaluated in kidney of anesthetized rabbit after Intravenous injection of 50 uCi after 6 hr; assay type: ADME, organism-based; settings: in vivo; method in brief: as §1
[7] = system: Oryctolagus cuniculus; test: Biodistribution pattern of [123I]- ligand was evaluated in left atrial muscle of anesthetized rabbit after Intravenous injection of 50 uCi after 1 hr; assay type: ADME, organism-based, Muscle tissue; settings: in vivo; method in brief: as §1
[8] = system: Oryctolagus cuniculus; test: Biodistribution pattern of [123I]- ligand was evaluated in left atrial muscle of anesthetized rabbit after Intravenous injection of 50 uCi after 5 min; assay type: ADME, organism-based, Muscle tissue; settings: in vivo; method in brief: as §1
[9] = system: Oryctolagus cuniculus; test: Biodistribution pattern of [123I]- ligand was evaluated in left ventricular muscle of anesthetized rabbit after Intravenous injection of 50 uCi after 24 hr; assay type: ADME, organism-based, Muscle tissue; settings: in vivo; method in brief: as §1
[10] = system: Oryctolagus cuniculus; test: Biodistribution pattern of [123I]- ligand was evaluated in left ventricular muscle of anesthetized rabbit after Intravenous injection of 50 uCi after 2 hr; assay type: ADME, organism-based, Muscle tissue; settings: in vivo; method in brief: as §1
[11] = system: Oryctolagus cuniculus; test: Biodistribution pattern of [123I]- ligand was evaluated in right atrial muscle of anesthetized rabbit after Intravenous injection of 50 uCi after 2 hr; assay type: ADME, organism-based, Muscle tissue; settings: in vivo
Method in brief: (§2)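 Male New Zealand white rabbits (2.5–3.5 kg), anesthetized with xylazine 5 mg/kg plus ketamine 30 mg/kg im, given 50 µCi radioligand (specific activity >5000 Ci/mmol) iv via ear vein. Euthanized at set times by pentobarbital 200 mg/kg im, n = 3/time point. Organs removed and weighed, gamma-counted, decay/weight corrected; expressed as % ID x kg body weight/g tissue, mean ± SEM.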

[12] = system: Oryctolagus cuniculus; test: Cerebral biodistribution pattern of [123I]- ligand was evaluated in striatum of anesthetized rabbit after Intravenous injection of 50 uCi after 24 hr; assay type: ADME, organism-based; settings: in vivo; method in brief: as §2
[13] = system: Oryctolagus cuniculus; test: Cerebral biodistribution pattern of [123I]- ligand was evaluated in striatum of anesthetized rabbit after Intravenous injection of 50 uCi after 2 hr; assay type: ADME, organism-based; settings: in vivo; method in brief: as §2
[14] = system: Oryctolagus cuniculus; test: Cerebral biodistribution pattern of [123I]- ligand was evaluated in striatum of anesthetized rabbit after Intravenous injection of 50 uCi after 6 hr; assay type: ADME, organism-based; settings: in vivo; method in brief: as §2
[15] = system: Oryctolagus cuniculus; test: Cerebral biodistribution pattern of [123I]- ligand was evaluated in thalamus of anesthetized rabbit after Intravenous injection of 50 uCi after 24 hr; assay type: ADME, organism-based; settings: in vivo; method in brief: as §2
[16] = system: Oryctolagus cuniculus; test: Cerebral biodistribution pattern of [123I]- ligand was evaluated in thalamus of anesthetized rabbit after Intravenous injection of 50 uCi after 30 min; assay type: ADME, organism-based; settings: in vivo, 0.5 h; method in brief: as §2
[17] = system: Oryctolagus cuniculus; test: Cerebral biodistribution pattern of [123I]- ligand was evaluated in thalamus of anesthetized rabbit after Intravenous injection of 50 uCi after 4 hr; assay type: ADME, organism-based; settings: in vivo; method in brief: as §2
[18] = system: Oryctolagus cuniculus; test: Cerebral biodistribution pattern of [123I]- ligand was evaluated in thalamus of anesthetized rabbit after Intravenous injection of 50 uCi after 6 hr; assay type: ADME, organism-based; settings: in vivo
Method in brief: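 Male New Zealand white rabbits (2.5–3.5 kg) anesthetized with xylazine 5 mg/kg plus ketamine 30 mg/kg im; 50 uCi radioligand (specific activity > 5000 Ci/mmol) given iv via ear vein. Euthanized by pentobarbital 200 mg/kg im at set times up to 24 h (n = 3/time point). Brain regions weighed and gamma-counted, decay-corrected, expressed as % ID x kg body weight/g tissue, mean ± SEM.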

[19] = system: Oryctolagus cuniculus; test: Biodistribution pattern of [123I]- ligand was evaluated in lung of anesthetized rabbit after Intravenous injection of 50 uCi after 4 hr; assay type: ADME, organism-based; settings: in vivo; method in brief: as §1
[20] = system: Oryctolagus cuniculus; test: Cerebral biodistribution pattern of [123I]- ligand was evaluated in cerebellum of anesthetized rabbit after Intravenous injection of 50 uCi after 4 hr; assay type: ADME, organism-based; settings: in vivo; method in brief: as §2
[21] = system: Oryctolagus cuniculus; test: Cerebral biodistribution pattern of [123I]- ligand was evaluated in hypothalamus of anesthetized rabbit after Intravenous injection of 50 uCi after 24 hr; assay type: ADME, organism-based; settings: in vivo; method in brief: as §2
[22] = system: Oryctolagus cuniculus; test: Cerebral biodistribution pattern of [123I]- ligand was evaluated in hypothalamus of anesthetized rabbit after Intravenous injection of 50 uCi after 4 hr; assay type: ADME, organism-based; settings: in vivo; method in brief: as §2
[23] = system: Oryctolagus cuniculus; test: […] biodistribution pattern of [123I]- ligand was evaluated in kidney of anesthetized rabbit after Intravenous injection of 50 uCi after 2 hr; assay type: ADME, organism-based; settings: in vivo; method in brief: as §2
[24] = system: Oryctolagus cuniculus; test: Cerebral biodistribution pattern of [123I]- ligand was evaluated in pituitary gland of anesthetized rabbit after Intravenous injection of 50 uCi after 1 hr; assay type: ADME, organism-based; settings: in vivo; method in brief: as §2
[25] = system: Oryctolagus cuniculus; test: Biodistribution pattern of [123I]- ligand was evaluated in blood of anesthetized rabbit after Intravenous injection of 50 uCi after 2 hr; assay type: ADME, organism-based; settings: in vivo; method in brief: as §1
[26] = system: Oryctolagus cuniculus; test: Biodistribution pattern of [123I]- ligand was evaluated in fat of anesthetized rabbit after Intravenous injection of 50 uCi after 4 hr; assay type: ADME, organism-based, Adipose tissue; settings: in vivo; method in brief: as §1
[27] = system: Oryctolagus cuniculus; test: Biodistribution pattern of [123I]- ligand was evaluated in spleen of anesthetized rabbit after Intravenous injection of 50 uCi after 2 hr; assay type: ADME, organism-based; settings: in vivo; method in brief: as §2
[28] = system: Oryctolagus cuniculus; test: Biodistribution pattern of [123I]- ligand was evaluated in spleen of anesthetized rabbit after Intravenous injection of 50 uCi after 30 min; assay type: ADME, organism-based; settings: in vivo, 0.5 h; method in brief: as §2
[29] = system: Oryctolagus cuniculus; test: Biodistribution pattern of [123I]- ligand was evaluated in spleen of anesthetized rabbit after Intravenous injection of 50 uCi after 6 hr; assay type: ADME, organism-based; settings: in vivo; method in brief: as §2
[30] = system: Oryctolagus cuniculus; test: Biodistribution pattern of [123I]- ligand was evaluated in right ventricular muscle of anesthetized rabbit after Intravenous injection of 50 uCi after 4 hr; assay type: ADME, organism-based, Muscle tissue; settings: in vivo; method in brief: as §2
[31] = system: Oryctolagus cuniculus; test: Biodistribution pattern of [123I]- ligand was evaluated in liver of anesthetized rabbit after Intravenous injection of 50 uCi after 1 hr; assay type: ADME, organism-based; settings: in vivo; method in brief: as §1
[32] = system: Oryctolagus cuniculus; test: Biodistribution pattern of [123I]- ligand was evaluated in liver of anesthetized rabbit after Intravenous injection of 50 uCi after 30 min; assay type: ADME, organism-based; settings: in vivo, 0.5 h; method in brief: as §1
[33] = system: Oryctolagus cuniculus; test: Biodistribution pattern of [123I]- ligand was evaluated in lung of anesthetized rabbit after Intravenous injection of 50 uCi after 2 hr; assay type: ADME, organism-based; settings: in vivo; method in brief: as §1
[34] = system: Oryctolagus cuniculus; test: Biodistribution pattern of [123I]- ligand was evaluated in right ventricular muscle of anesthetized rabbit after Intravenous injection of 50 uCi after 5 min; assay type: ADME, organism-based, Muscle tissue; settings: in vivo; method in brief: as §2
[35] = system: Oryctolagus cuniculus; test: Biodistribution pattern of [123I]- ligand was evaluated in right ventricular muscle of anesthetized rabbit after Intravenous injection of 50 uCi after 6 hr; assay type: ADME, organism-based, Muscle tissue; settings: in vivo; method in brief: as §2
[36] = system: Oryctolagus cuniculus; test: Cerebral biodistribution pattern of [123I]- ligand was evaluated in cerebellum of anesthetized rabbit after Intravenous injection of 50 uCi after 30 min; assay type: ADME, organism-based; settings: in vivo, 0.5 h; method in brief: as §2

CC(C)(/C=C/I)NC[C@H](O)COc1cccc2[nH]c3ccccc3c12
ID x kg of body weight/g of tissue [1]: 0.02% | ID x kg of body weight/g of tissue [2]: 0.1% | ID x kg of body weight/g of tissue [3]: 0.02% | ID x kg of body weight/g of tissue [4]: < 0.29% | ID x kg of body weight/g of tissue [5]: 0.05% | ID x kg of body weight/g of tissue [6]: 0.04% | ID x kg of body weight/g of tissue [7]: 0.16% | ID x kg of body weight/g of tissue [8]: 0.36% | ID x kg of body weight/g of tissue [9]: 0.02% | ID x kg of body weight/g of tissue [10]: 0.2% | ID x kg of body weight/g of tissue [11]: 0.13% | ID x kg of body weight/g of tissue [12]: 0.02% | ID x kg of body weight/g of tissue [13]: 0.07% | ID x kg of body weight/g of tissue [14]: 0.04% | ID x kg of body weight/g of tissue [15]: 0.02% | ID x kg of body weight/g of tissue [16]: < 0.1% | ID x kg of body weight/g of tissue [17]: 0.03% | ID x kg of body weight/g of tissue [18]: 0.03% | ID x kg of body weight/g of tissue [19]: 0.82% | ID x kg of body weight/g of tissue [20]: 0.13% | ID x kg of body weight/g of tissue [21]: 0.02% | ID x kg of body weight/g of tissue [22]: 0.03% | ID x kg of body weight/g of tissue [23]: 0.11% | ID x kg of body weight/g of tissue [24]: 0.11% | ID x kg of body weight/g of tissue [25]: 0.01% | ID x kg of body weight/g of tissue [26]: 0.02% | ID x kg of body weight/g of tissue [27]: 0.22% | ID x kg of body weight/g of tissue [28]: 0.41% | ID x kg of body weight/g of tissue [29]: 0.07% | ID x kg of body weight/g of tissue [30]: 0.12% | ID x kg of body weight/g of tissue [31]: 0.13% | ID x kg of body weight/g of tissue [32]: 0.19% | ID x kg of body weight/g of tissue [33]: 1.29% | ID x kg of body weight/g of tissue [34]: 0.43% | ID x kg of body weight/g of tissue [35]: 0.08% | ID x kg of body weight/g of tissue [36]: < 0.15%
